According to ChEMBL document CHEMBL1811814, “Synthesis and evaluation of indole, pyrazole, chromone and pyrimidine based conjugates for tumor growth inhibitory activities--development of highly efficacious cytotoxic agents” (Eur J Med Chem, 2010):

What was measured:
Assay type in all cases: functional
Parameters in all cases: scale not given: the % may be the effect or the level left
[1] = test system: HCT-116; assay: Growth inhibition of human HCT116 cells assessed tumor cell growth at 10^-5 M
Summary of the method: (§1)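 NCI 60-human-tumor-cell-line panel screen. Each compound was tested at a single concentration of 10^-5 M, and percent growth of tumor cells was recorded for each cell line. Growth inhibition was expressed from these percent-growth values.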

[2] = test system: NCI-H23; assay: Growth inhibition of human NCI-H23 cells assessed tumor cell growth at 10^-5 M; summary of the method: as §1
[3] = test system: M14; assay: Growth inhibition of human M14 cells assessed tumor cell growth at 10^-5 M; summary of the method: as §1
[4] = test system: SF-295; assay: Growth inhibition of human SF295 cells assessed tumor cell growth at 10^-5 M; summary of the method: as §1
[5] = test system: IGROV-1; assay: Growth inhibition of human IGROV1 cells assessed tumor cell growth at 10^-5 M; summary of the method: as §1
[6] = test system: SN12C; assay: Growth inhibition of human SN12C cells assessed tumor cell growth at 10^-5 M; summary of the method: as §1
[7] = test system: SF-268; assay: Growth inhibition of human SF268 cells assessed tumor cell growth at 10^-5 M; summary of the method: as §1
[8] = test system: HOP-92; assay: Growth inhibition of human HOP92 cells assessed tumor cell growth at 10^-5 M; summary of the method: as §1
[9] = test system: SK-OV-3; assay: Growth inhibition of human SKOV3 cells assessed tumor cell growth at 10^-5 M; summary of the method: as §1
[10] = test system: A498; assay: Growth inhibition of human A498 cells assessed tumor cell growth at 10^-5 M; summary of the method: as §1
[11] = test system: NCI-H322M; assay: Growth inhibition of human NCI-H322M cells assessed tumor cell growth at 10^-5 M; summary of the method: as §1
[12] = test system: T47D; assay: Growth inhibition of human T47D cells assessed tumor cell growth at 10^-5 M
Summary of the method: (§2)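 Single-dose screen at 10^-5 M across the 60 human tumor cell line panel, run to NCI standards. The value is the percent growth of each cell line in the presence of compound. Compounds active at this dose moved on to five-concentration testing (10^-4 to 10^-8 M).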

[13] = test system: MDA-MB-435; assay: Growth inhibition of human MDA-MB-435 cells assessed tumor cell growth at 10^-5 M; summary of the method: as §1
[14] = test system: SF-539; assay: Growth inhibition of human SF539 cells assessed tumor cell growth at 10^-5 M; summary of the method: as §1
[15] = test system: PC-3; assay: Growth inhibition of human PC3 cells assessed tumor cell growth at 10^-5 M; summary of the method: as §1
[16] = test system: HL-60(TB); assay: Growth inhibition of human HL-60(TB) cells assessed tumor cell growth at 10^-5 M
Summary of the method: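 HL-60(TB), part of the 60-line panel, tested at a single concentration of 10^-5 M. The read-out is percent tumor cell growth relative to untreated growth.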

[17] = test system: CAKI-1; assay: Growth inhibition of human Caki1 cells assessed tumor cell growth at 10^-5 M; summary of the method: as §1
[18] = test system: HOP-62; assay: Growth inhibition of human HOP62 cells assessed tumor cell growth at 10^-5 M; summary of the method: as §1
[19] = test system: OVCAR-3; assay: Growth inhibition of human OVCAR3 cells assessed tumor cell growth at 10^-5 M; summary of the method: as §1
[20] = test system: BT-549; assay: Growth inhibition of human BT549 cells assessed tumor cell growth at 10^-5 M; summary of the method: as §1
[21] = test system: 786-0; assay: Growth inhibition of human 786-0 cells assessed tumor cell growth at 10^-5 M; summary of the method: as §1
[22] = test system: A549; assay: Growth inhibition of human A549 cells assessed tumor cell growth at 10^-5 M; summary of the method: as §1
[23] = Growth inhibition of human Hs 578T cells assessed tumor cell growth at 10^-5 M; summary of the method: as §1
[24] = test system: DU-145; assay: Growth inhibition of human DU145 cells assessed tumor cell growth at 10^-5 M; summary of the method: as §1
[25] = test system: COLO 205; assay: Growth inhibition of human COLO205 cells assessed tumor cell growth at 10^-5 M; summary of the method: as §1
[26] = test system: SK-MEL-2; assay: Growth inhibition of human SK-MEL-2 cells assessed tumor cell growth at 10^-5 M; summary of the method: as §1
[27] = test system: NCI-H460; assay: Growth inhibition of human NCI-H460 cells assessed tumor cell growth at 10^-5 M; summary of the method: as §1
[28] = test system: U-251; assay: Growth inhibition of human U251 cells assessed tumor cell growth at 10^-5 M; summary of the method: as §2
[29] = test system: UACC-257; assay: Growth inhibition of human UACC257 cells assessed tumor cell growth at 10^-5 M; summary of the method: as §2
[30] = test system: NCI/ADR-RES; assay: Growth inhibition of human NCI/ADR-RES cells assessed tumor cell growth at 10^-5 M; summary of the method: as §1
[31] = test system: SK-MEL-28; assay: Growth inhibition of human SK-MEL-28 cells assessed tumor cell growth at 10^-5 M; summary of the method: as §1
[32] = test system: MDA-MB-468; assay: Growth inhibition of human MDA-MB-468 cells assessed tumor cell growth at 10^-5 M; summary of the method: as §1
[33] = test system: SK-MEL-5; assay: Growth inhibition of human SK-MEL-5 cells assessed tumor cell growth at 10^-5 M; summary of the method: as §1
[34] = test system: NCI-H226; assay: Growth inhibition of human NCI-H226 cells assessed tumor cell growth at 10^-5 M; summary of the method: as §1
[35] = test system: EKVX; assay: Growth inhibition of human EKVX cells assessed tumor cell growth at 10^-5 M; summary of the method: as §1
[36] = test system: HT-29; assay: Growth inhibition of human HT-29 cells assessed tumor cell growth at 10^-5 M; summary of the method: as §1
[37] = test system: ACHN; assay: Growth inhibition of human ACHN cells assessed tumor cell growth at 10^-5 M; summary of the method: as §1
[38] = test system: OVCAR-5; assay: Growth inhibition of human OVCAR5 cells assessed tumor cell growth at 10^-5 M; summary of the method: as §1
[39] = test system: HCT-15; assay: Growth inhibition of human HCT15 cells assessed tumor cell growth at 10^-5 M; summary of the method: as §1
[40] = test system: UO-31; assay: Growth inhibition of human UO31 cells assessed tumor cell growth at 10^-5 M; summary of the method: as §2
[41] = test system: OVCAR-8; assay: Growth inhibition of human OVCAR8 cells assessed tumor cell growth at 10^-5 M; summary of the method: as §1
[42] = test system: MCF7; assay: Growth inhibition of human MCF7 cells assessed tumor cell growth at 10^-5 M; summary of the method: as §1
[43] = test system: SNB-19; assay: Growth inhibition of human SNB19 cells assessed tumor cell growth at 10^-5 M; summary of the method: as §2
[44] = Growth inhibition of human […] cells assessed tumor cell growth at 10^-5 M; summary of the method: as §1
[45] = test system: MDA-MB-231; assay: Growth inhibition of human MDA-MB-231 cells assessed tumor cell growth at 10^-5 M; summary of the method: as §1
[46] = test system: NCI-H522; assay: Growth inhibition of human NCI-H522 cells assessed tumor cell growth at 10^-5 M; summary of the method: as §1
[47] = test system: OVCAR-4; assay: Growth inhibition of human OVCAR4 cells assessed tumor cell growth at 10^-5 M; summary of the method: as §1
[48] = test system: CCRF-CEM; assay: Growth inhibition of human CCRF-CEM cells assessed tumor cell growth at 10^-5 M; summary of the method: as §1
[49] = test system: SR; assay: Growth inhibition of human SR cells assessed tumor cell growth at 10^-5 M; summary of the method: as §2
[50] = test system: K562; assay: Growth inhibition of human K562 cells assessed tumor cell growth at 10^-5 M; summary of the method: as §1
[51] = test system: SW-620; assay: Growth inhibition of human SW620 cells assessed tumor cell growth at 10^-5 M; summary of the method: as §2
[52] = test system: UACC-62; assay: Growth inhibition of human UACC62 cells assessed tumor cell growth at 10^-5 M; summary of the method: as §2
[53] = test system: RXF 393; assay: Growth inhibition of human RXF393 cells assessed tumor cell growth at 10^-5 M; summary of the method: as §1
[54] = test system: KM12; assay: Growth inhibition of human KM12 cells assessed tumor cell growth at 10^-5 M; summary of the method: as §1
[55] = test system: MOLT-4; assay: Growth inhibition of human MOLT4 cells assessed tumor cell growth at 10^-5 M; summary of the method: as §1
[56] = test system: TK-10; assay: Growth inhibition of human TK10 cells assessed tumor cell growth at 10^-5 M; summary of the method: as §2
[57] = test system: LOX IMVI; assay: Growth inhibition of human LOXIMVI cells assessed tumor cell growth at 10^-5 M; summary of the method: as §1
[58] = test system: HCC 2998; assay: Growth inhibition of human HCC2998 cells assessed tumor cell growth at 10^-5 M; summary of the method: as §1
[59] = test system: Malme-3M; assay: Growth inhibition of human MALME-3M cells assessed tumor cell growth at 10^-5 M; summary of the method: as §1
[60] = test system: SNB-75; assay: Growth inhibition of human SNB75 cells assessed tumor cell growth at 10^-5 M; summary of the method: as §2

## O=C1C(=Cc2cn(Cc3ccccc3)c3ccccc23)C(=O)N(Cc2ccccc2)C(=O)N1Cc1ccccc1
[1]
  Activity: 76.1%
[2]
  Activity: 87.7%
[3]
  Activity: 103.5%
[4]
  Activity: 34.3%
[5]
  Activity: 75.7%
[6]
  Activity: 101.3%
[7]
  Activity: 87.5%
[8]
  Activity: 90.9%
[9]
  Activity: 47.7%
[10]
  Activity: -95.7%
[11]
  Activity: 105%
[12]
  Activity: 51.6%
[13]
  Activity: 108.2%
[14]
  Activity: 83.5%
[15]
  Activity: 90.3%
[16]
  Activity: 96.4%
[17]
  Activity: 94.6%
[18]
  Activity: 85.4%
[19]
  Activity: 97.7%
[20]
  Activity: 118.1%
[21]
  Activity: 93.2%
[22]
  Activity: 80%
[23]
  Activity: 90.7%
[24]
  Activity: 110.4%
[25]
  Activity: 26.4%
[26]
  Activity: 83.9%
[27]
  Activity: 36%
[28]
  Activity: 75.6%
[29]
  Activity: 52.9%
[30]
  Activity: 105.7%
[31]
  Activity: 109.5%
[32]
  Activity: -71.7%
[33]
  Activity: 104.1%
[34]
  Activity: -49.4%
[35]
  Activity: 97.5%
[36]
  Activity: 110.8%
[37]
  Activity: 86.2%
[38]
  Activity: -7.2%
[39]
  Activity: 85.7%
[40]
  Activity: 73.3%
[41]
  Activity: 83.5%
[42]
  Activity: 80.2%
[43]
  Activity: 87.1%
[44]
  Activity: 93.2%
[45]
  Activity: 89.3%
[46]
  Activity: 87.6%
[47]
  Activity: 57.3%
[48]
  Activity: 117.9%
[49]
  Activity: 87.2%
[50]
  Activity: 81.4%
[51]
  Activity: 100.6%
[52]
  Activity: 53.1%
[53]
  Activity: 57.6%
[54]
  Activity: 100.7%
[55]
  Activity: 95.2%
[56]
  Activity: 40.6%
[57]
  Activity: 87.1%
[58]
  Activity: 97.4%
[59]
  Activity: 104.8%
[60]
  Activity: 44.9%
